Experimental data taken from ChEMBL document CHEMBL3244337, “Antiallergic activity of tetracyclic derivatives of quinoline-2-carboxylic acid. 2. Some benzothienoquinolinecarboxylic acids” (1978).

Assays:
Assay type in all cases: functional
[1] = tested on: Rattus norvegicus; assay: Antiallergic activity in ip dosed Sprague-Dawley rat assessed as compound required to > 50% inhibition of egg albumin/Bordetulla pertusis antibody-induced passive sensitization treated 5 mins before induction by passive cutaneous anaphylaxis assay
Procedure, shortened: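 Passive cutaneous anaphylaxis in Sprague-Dawley rats. Intradermal anti-egg-albumin antibody was left for 24 h, then compound was given ip 5 min before iv antigen and Evans blue, with six animals per dose. Initial doses were 25, 10 or 5 mg/kg, then a descending series down to 0.156 mg/kg. MED is the lowest dose giving >50% inhibition of weal area versus untreated rats, p ≤ 0.05 (Student's t test).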

[2] = tested on: Rattus norvegicus; assay: Antiallergic activity in ip dosed Sprague-Dawley rat assessed as compound inhibition of egg albumin/Bordetulla pertusis antibody-induced passive sensitization treated 5 mins before induction by passive cutaneous anaphylaxis assay; settings: read-out: ID50 (the source's name)
Procedure, shortened: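 Rat antiserum against egg albumin, raised with Bordetella pertussis as adjuvant, was injected intradermally into the middorsal skin. Sensitization developed for 24 h. Compound was given ip 5 min before iv egg albumin plus Evans blue, at 10 to 0.156 mg/kg with six rats per dose. Blue-weal area was compared with untreated rats as % inhibition. ID50 was reported with 95% confidence limits.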

[3] = tested on: Rattus norvegicus; assay: Ratio of DSCG MED to compound MED for antiallergic activity in ip dosed Sprague-Dawley rat assessed as compound inhibition of egg albumin/Bordetulla pertusis antibody-induced passive sensitization treated 5 mins before induction by passive cutaneous anaphylaxis assay

| SMILES | MED>50 [1] [mg/kg] | ED50 [2] [mg/kg] | Ratio [3] |
| --- | --- | --- | --- |
| COc1ccc2sc3ccc4[nH]c(C(=O)O)cc(=O)c4c3c2c1 | >5 | – | – |
| O=C(O)c1cc(=O)c2c(ccc3sc4ccc(F)cc4c32)[nH]1 | >5 | – | – |
| O=C(O)c1cc(=O)c2ccc3sc4ccccc4c3c2[nH]1 | >10 | – | – |
| O=C(O)c1cc(=O)c2ccc3c(c2[nH]1)-c1ccccc1S3(=O)=O | 5 | – | – |
| O=C(O)c1cc(=O)c2ccc3c(c2[nH]1)S(=O)(=O)c1ccccc1-3 | >25 | – | – |
| O=C(O)c1cc(=O)c2c(ccc3c4ccccc4sc32)[nH]1 | >10 | – | – |
| O=C(O)c1cc(=O)c2c3c(ccc2[nH]1)-c1ccccc1S3(=O)=O | >10 | – | – |
| O=C(O)c1cc(=O)c2cc3c(cc2[nH]1)S(=O)(=O)c1ccccc1-3 | 2.5 | – | – |
| O=C(O)c1cc(=O)c2c(ccc3sc4ccccc4c32)[nH]1 | 5 | – | – |
| O=C(O)c1cc(=O)c2c(ccc3sc4ccc(Br)cc4c32)[nH]1 | >10 | – | – |
| O=C(O)c1cc(=O)c2c(ccc3sc4ccc(Cl)cc4c32)[nH]1 | >10 | – | – |
| Cc1ccc2sc3ccc4[nH]c(C(=O)O)cc(=O)c4c3c2c1 | >10 | – | – |
| O=C(O)c1cc(=O)c2c(ccc3sc4c(Cl)cccc4c32)[nH]1 | >10 | – | – |
| COc1cccc2c1sc1ccc3[nH]c(C(=O)O)cc(=O)c3c12 | >5 | – | – |
| Cc1cccc2c1sc1ccc3[nH]c(C(=O)O)cc(=O)c3c12 | >5 | – | – |
| O=C(O)c1cc(=O)c2c(cc(Cl)c3sc4ccccc4c32)[nH]1 | >10 | – | – |
| COc1cc2[nH]c(C(=O)O)cc(=O)c2c2c1sc1ccccc12 | >10 | – | – |
| O=C(O)c1cc(=O)c2c3c(ccc2[nH]1)S(=O)(=O)c1ccccc1-3 | – | 1.3 | – |
| O=C(O)c1cc(=O)c2c3c(ccc2[nH]1)S(=O)(=O)c1ccc(Br)cc1-3 | >10 | – | – |
| O=C(O)c1cc(=O)c2c3c(ccc2[nH]1)S(=O)(=O)c1ccc(Cl)cc1-3 | >10 | – | – |
| Cc1ccc2c(c1)-c1c(ccc3[nH]c(C(=O)O)cc(=O)c13)S2(=O)=O | 10 | – | – |
| COc1ccc2c(c1)-c1c(ccc3[nH]c(C(=O)O)cc(=O)c13)S2(=O)=O | 2.5 | – | – |
| CCCCCCOc1ccc2c(c1)-c1c(ccc3[nH]c(C(=O)O)cc(=O)c13)S2(=O)=O | >10 | – | – |

| SMILES | MED>50 [1] [mg/kg] | ED50 [2] [mg/kg] | Ratio [3] |
| --- | --- | --- | --- |
| O=C(O)c1cc(=O)c2c3c(ccc2[nH]1)S(=O)(=O)c1ccc(F)cc1-3 | 5 | – | – |
| O=C(O)c1cc(=O)c2c3c(ccc2[nH]1)S(=O)(=O)c1c(Cl)cccc1-3 | 5 | – | – |
| COc1cccc2c1S(=O)(=O)c1ccc3[nH]c(C(=O)O)cc(=O)c3c1-2 | 2.5 | – | – |
| Cc1cccc2c1S(=O)(=O)c1ccc3[nH]c(C(=O)O)cc(=O)c3c1-2 | 2.5 | – | – |
| O=C(O)c1cc(=O)c2c3c(c(Cl)cc2[nH]1)S(=O)(=O)c1ccccc1-3 | 2.5 | – | – |
| COc1cc2[nH]c(C(=O)O)cc(=O)c2c2c1S(=O)(=O)c1ccccc1-2 | 1.25 | – | – |
| COc1cc2c(c3c(=O)cc(C(=O)O)[nH]c13)-c1ccccc1S2(=O)=O | 1.25 | – | – |
| O=C(O)c1cc(=O)c2c3c(cc(Br)c2[nH]1)S(=O)(=O)c1ccccc1-3 | 2.5 | – | – |
| O=C(O)c1cc(=O)c2c(ccc3c2c2ccccc2[s+]3[O-])[nH]1 (stereo not drawn) | – | 0.3 | 8 |
| O=C(O)c1cc(=O)c2c([nH]1)c(Br)cc1c2c2ccccc2[s+]1[O-] (stereo not drawn) | 2.5 | – | – |
| O=C(O)c1cc(=O)c2cc3c(cc2[nH]1)-c1ccccc1S3(=O)=O | 2.5 | – | – |
| O=C(O)c1cc(=O)c2c(Cl)c3c(cc2[nH]1)-c1ccccc1S3(=O)=O | 0.312 | – | 8 |
| O=C(O)c1cc(=O)c2cc3c(c(Cl)c2[nH]1)-c1ccccc1S3(=O)=O | 0.625 | – | 4 |
| O=C(O)c1cc(=O)c2cc3c(c(Br)c2[nH]1)-c1ccccc1S3(=O)=O | 1.25 | – | – |
| O=C(O)c1cc(=O)c2c(Cl)c3c(c(Cl)c2[nH]1)-c1ccccc1S3(=O)=O | 1.25 | – | – |
| Cc1c2c(cc3c(=O)cc(C(=O)O)[nH]c13)S(=O)(=O)c1ccccc1-2 | 1.25 | – | – |
| O=C(O)c1cc(=O)c2cc3sc4ccccc4c3c(Cl)c2[nH]1 | >10 | – | – |
| O=C(O)c1cc(=O)c2cc3sc4ccccc4c3c(Br)c2[nH]1 | >10 | – | – |
| CSCc1c2[nH]c(C(=O)O)cc(=O)c2cc2sc3ccccc3c12 | >5 | – | – |
| O=C(O)c1cc(=O)c2cc3c(cc2[nH]1)c1ccccc1[s+]3[O-] (stereo not drawn) | 1.25 | – | – |
| O=C(O)c1cc(=O)c2cc3c(c(Cl)c2[nH]1)c1ccccc1[s+]3[O-] (stereo not drawn) | 1.25 | – | – |
| O=C([O-])c1cc(=O)c2c(OCC(O)COc3cccc4oc(C(=O)[O-])cc(=O)c34)cccc2o1.[Na+].[Na+] [CROMOLYN SODIUM] | – | 2.6 | – |
